Laboratory results taken from ChEMBL document CHEMBL1157686, “Synthesis, stereoelectronic characterization and antiparasitic activity of new 1-benzenesulfonyl-2-methyl-1,2,3,4-tetrahydroquinolines” (Bioorg Med Chem, 2010).

Columns and labels:
Plasmodium falciparum = assay: Antiplasmodial activity against chloroquine and pyrimethamine-resistant Plasmodium falciparum K1 infected in rat L6 cells; assay type: functional, organism-based
Method in brief: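 P. falciparum K1 (chloroquine- and pyrimethamine-resistant) tested in vitro following an earlier-published method. Compounds were run in duplicate over 0.2–300 μM. Values are the mean of four determinations (two per experiment, two independent experiments).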

L6 = assay: Cytotoxicity against rat L6 cells; assay type: cell-based
Method in brief: (§1)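 Protocol follows an earlier published method. Compounds were tested in duplicate over 0.2–300 μM.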

[1] = Selectivity index, ratio of IC50 for rat L6 cells to IC50 for Trypanosoma cruzi infected in rat L6 cells; assay type: toxicity, cell-based; conditions: read-out: Ratio IC50
Method in brief: (§2)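 SI = IC50 in rat L6 cells / IC50 against the parasite (T. cruzi or P. falciparum K1). Both IC50s came from duplicate in vitro runs over 0.2–300 μM following an earlier-published method, each averaged from four determinations across two independent experiments.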

[2] = Selectivity index, ratio of IC50 for rat L6 cells to IC50 for chloroquine and pyrimethamine-resistant Plasmodium falciparum K1 infected in rat L6 cells; assay type: toxicity, cell-based; conditions: read-out: Ratio IC50; method in brief: as §2
[3] = Ratio of compound IC50 to podophyllotoxin IC50 for rat L6 cells; assay type: cell-based; conditions: read-out: Ratio IC50
[4] = tested on: Trypanosoma brucei rhodesiense; assay: Antitrypanosomal activity against Trypanosoma brucei rhodesiense infected in rat L6 cells; assay type: functional, organism-based; method in brief: as §1
Trypanosoma cruzi [5] = assay: Antitrypanosomal activity against Trypanosoma cruzi infected in rat L6 cells; assay type: functional, organism-based; method in brief: as §1
Leishmania donovani = assay: Antileishmanial activity against Leishmania donovani infected in rat L6 cells; assay type: functional, organism-based; method in brief: as §1
Trypanosoma cruzi [6] = assay: Ratio of compound IC50 to benznidazole IC50 for Trypanosoma cruzi infected in rat L6 cells; assay type: functional

Row | SMILES | IC50 (Plasmodium falciparum) [µM] | IC50 (L6) [µM] | selectivity ratio [1] | selectivity ratio [2] | selectivity ratio [3] | IC50 [4] [µM] | IC50 (Trypanosoma cruzi [5]) [µM] | IC50 (Leishmania donovani) [µM] | Ratio IC50 (Trypanosoma cruzi [6])
1 | CC1CCc2ccccc2N1S(=O)(=O)c1ccc(Cl)cc1 (stereo unspecified) | 8.43 | 20.5 | 1.28 | 2.43 | 590 | 43.5 | 16 | 18.9 | 
2 | CCCCCCCCCCCCCCCCOP(=O)([O-])OCC[N+](C)(C)C [MILTEFOSINE] |  |  |  |  |  |  |  | 0.25 | 
3 | CC1CCc2ccccc2N1S(=O)(=O)c1ccc(N)cc1 (stereo unspecified) | > 16.6 | 35.3 | 1.78 | < 2.13 | 590 | 37.2 | 19.7 | 55.8 | 
4 | CC(=O)Nc1ccc(S(=O)(=O)N2c3ccccc3CCC2C)cc1 (stereo unspecified) | > 14.5 | 52 | 2.42 | < 3.58 | 590 | 49.8 | 21.4 | 50.7 | 
5 | CC1CCc2ccccc2N1S(=O)(=O)c1ccccc1 (stereo unspecified) | 13.2 | 70 | 3.29 | 5.28 | 590 | 52.9 | 21.3 | 174 | 
6 | CC1CCc2ccccc2N1S(=O)(=O)c1ccc([N+](=O)[O-])cc1 (stereo unspecified) | 8.31 | 248 | 21.7 | 30 | 590 | 153 | 11.4 | > 271 | 7
7 | Nc1nc(N)nc(Nc2ccc([As]3SCC(CO)S3)cc2)n1 (stereo unspecified) [MELARSOPROL] |  |  |  |  |  | 0.008 |  |  | 
8 | COc1ccc(S(=O)(=O)N2c3ccccc3CCC2C)cc1 (stereo unspecified) | 11.8 | 5.99 | 0.37 | 0.5 | 590 | 43.9 | 15.9 | 26.7 | 
9 | Cc1ccc(S(=O)(=O)N2c3ccccc3CCC2C)cc1 (stereo unspecified) | 11 | 4.9 | 0.29 | 0.44 | 590 | 44 | 16.6 | 22.5 | 
10 | O=C(Cn1ccnc1[N+](=O)[O-])NCc1ccccc1 [BENZNIDAZOLE] |  |  |  |  |  |  | 1.54 |  | 
11 | CC1CCc2ccccc2N1S(=O)(=O)c1cccc([N+](=O)[O-])c1 (stereo unspecified) | 10.3 | 187 | 5.85 | 18.1 | 590 | 33.1 | 31.9 | 24.9 | 
12 | CC1CCc2ccccc2N1S(=O)(=O)c1ccc(F)cc1 (stereo unspecified) | 12.1 | 67.6 | 0.3 | 5.58 | 590 | 125 | 224 | 167 | 
13 | CC1CCc2ccccc2N1S(=O)(=O)c1ccc(Br)cc1 (stereo unspecified) | 6.65 | 7.36 | 0.53 | 1.1 | 590 | 40.1 | 13.8 | 21.4 | 
14 | CC1CCc2ccccc2N1 (stereo unspecified) | > 34 | 249 | 1.32 | < 7.32 |  | 87.2 | 189 | > 611 | 
